Test results from ChEMBL document CHEMBL4152389, “Discovery of Novel, Drug-Like Ferroptosis Inhibitors with in Vivo Efficacy” (J Med Chem, 2018).
Values after ≈ are worked out from the molar mass of the structure shown. Active and inactive are the calls of the source. The calls are words filed in the database; no cut-off is given here.

What was measured:
IMR-32 [1] = experiment: Inhibition of erastin-induced ferroptosis in human IMR32 cells preincubated for 1 hr followed by erastin stimulation and measured after 13 hrs by sytox green-based fluorescence assay; type: functional, cell-based
In short: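 IMR-32 neuroblastoma cells seeded at 25,000/well, next day pretreated 1 h in triplicate with 1/3 dilution series (5 μM to 0.68 nM) plus Sytox Green 1.6 μM, then erastin 10 μM.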

[2] = Kinetic solubility in PBS at pH 7.4 after 2 hrs by turbidimetric method; type: physicochemical; conditions: read-out: Kinetic_solubility
In short: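 Kinetic solubility by turbidity (UV/VIS reading); final compound 3.125–200 μM, from 4 μL DMSO solution in 196 μL 10 mM PBS pH 7.4.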

IMR-32 [3] = experiment: Inhibition of ferrous ammonium sulphate-induced ferroptosis in human IMR32 cells preincubated for 1 hr followed by ferrous ammonium sulphate stimulation and measured after 13 hrs by sytox green-based fluorescence assay
[4] = Intrinsic clearance in mouse liver microsomes at 50 uM after 15 mins to 24 hrs by LC/MS/MS analysis; type: ADME, microsome; conditions: read-out: CLH
In short: (§1)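 Intrinsic clearance calculated from measured microsomal half-life in human, mouse or rat liver microsomes, accounting for protein concentration and incubation volume with species-specific parameters.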

[5] = Metabolic stability in mouse plasma assessed as compound recovery at 50 uM after 6 hrs by LC/MS/MS analysis; type: ADME, cell-free; conditions: read-out: Drug recovery
In short: (§2)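 Compound incubated in human, rat or mouse plasma; percentage of remaining parent compound determined after 6 h.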

Mus musculus [6] = experiment: Toxicity in wild type mouse assessed as urea levels in plasma at 20 umol/kg, ip administered daily for 4 weeks measured at day 28 (reference value: 42 +/- 2 mg/dl); type: organism-based; conditions: in vivo, 672 h
Mus musculus [7] = experiment: Toxicity in wild type mouse assessed as ALT levels in plasma at 20 umol/kg, ip administered daily for 4 weeks measured at day 28 (reference value: <25 U/L); type: organism-based; conditions: in vivo, 672 h
Mus musculus [8] = experiment: In vivo inhibition of iron sulphate-induced ferroptosis in C57BL/6N mouse assessed as LDH levels in plasma at 20 umol/kg, iv administered 15 mins prior to acute iron poisoning and measured after 2 hrs (reference value: 3572 +/- 185 U/L); type: functional
[9] = Metabolic stability in rat plasma assessed as compound recovery at 50 uM after 6 hrs by LC/MS/MS analysis; type: ADME, cell-free; conditions: read-out: Drug recovery; in short: as §2
Mus musculus [10] = experiment: Toxicity in wild type mouse assessed as troponin levels in plasma at 20 umol/kg, ip administered daily for 4 weeks measured at day 28 (reference value: 0.041 +/- 0.005 ug/l); type: organism-based; conditions: in vivo, 672 h
[11] = Intrinsic clearance in rat liver microsomes at 50 uM after 15 mins to 24 hrs by LC/MS/MS analysis; type: ADME, microsome; conditions: read-out: CLH; in short: as §1
Mus musculus [12] = experiment: Toxicity in wild type mouse assessed as relative gain in body weight at 20 umol/kg, ip administered daily for 4 weeks measured during compound dosing (reference value: 14.8 +/- 3.4%); type: organism-based; conditions: in vivo, 672 h
Mus musculus [13] = experiment: Toxicity in wild type mouse assessed as AST levels in plasma at 20 umol/kg, ip administered daily for 4 weeks measured at day 28 (reference value: 110 +/- 8 U/L); type: organism-based; conditions: in vivo, 672 h
Mus musculus [14] = experiment: Toxicity in wild type mouse assessed as creatinine levels in plasma at 20 umol/kg, ip administered daily for 4 weeks measured at day 28 (reference value: <0.2 mg/dl); type: organism-based; conditions: in vivo, 672 h
[15] = Metabolic stability in human plasma assessed as compound recovery at 50 uM after 6 hrs by LC/MS/MS analysis; type: ADME, cell-free; conditions: read-out: Drug recovery; in short: as §2
Mus musculus [16] = experiment: Toxicity in wild type mouse assessed as LDH levels in plasma at 20 umol/kg, ip administered daily for 4 weeks measured at day 28 (reference value: 227 +/- 18 U/L); type: organism-based; conditions: in vivo, 672 h
Mus musculus [17] = experiment: Toxicity in wild type mouse assessed as body temperature at 20 umol/kg, ip administered daily for 4 weeks measured during compound dosing (reference value: 37 +/- 0.6 degreeC); type: organism-based; conditions: in vivo, 672 h
[18] = Intrinsic clearance in human liver microsomes at 50 uM after 15 mins to 24 hrs by LC/MS/MS analysis; type: ADME, microsome; conditions: read-out: CLH; in short: as §1
[19] = Plasma concentration in Wistar rat at 5 mg/kg, iv after 0.083 to 24 hrs by UPLC-MS analysis; type: ADME, organism-based; conditions: in vivo
In short: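 Single iv 5 mg/kg to three male Wistar rats; blood sampled at 0.083, 0.25, 0.5, 1, 2, 4 and 24 h; plasma drug measured by UPLC–tandem quadrupole MS, detection limit 53.1 ng/mL.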

Mus musculus [20] = experiment: Toxicity in wild type mouse assessed as CK levels in plasma at 20 umol/kg, ip administered daily for 4 weeks measured at day 28 (reference value: 1501 +/- 196 U/L); type: organism-based; conditions: in vivo, 672 h
[21] = Half life in human liver microsomes at 10 uM in presence of NADPH regenerating system by LC/MS/MS analysis; type: ADME, microsome
In short: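 Incubation with human liver microsomes; metabolism by CYP450 and other NADP-dependent enzymes monitored and expressed as half-life (h).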

## CNCCNS(=O)(=O)c1ccc(NC2CCCCC2)c(N)c1.Cl
IMR-32 [1]
  IC50: 214 nM
[2]
  solubility kinetic at 2 h: > 200 µM

## Nc1cc(S(=O)(=O)NCCN2CCOCC2)ccc1NC1CCCCC1
IMR-32 [1]
  IC50: 448 nM
[2]
  solubility kinetic at 2 h: > 200 µM

## Cl.O=S(=O)(NCCN1CCNCC1)c1ccc(NC2CCCCC2)c(NCc2ccccc2)c1
IMR-32 [3]
  inhibition: Active
[4]
  CLint scaled at 50 µM: 18 mL/min/kg
IMR-32 [1]
  IC50: 10 nM
[5]
  remaining at 6 h, 50 µM: 100%
Mus musculus [6]
  Activity: 43 mg/dL
Mus musculus [7]
  Activity: < 25 U/L
Mus musculus [8]
  Activity: 2346 U/L
[9]
  remaining at 6 h, 50 µM: 85.8%
Mus musculus [10]
  Activity: 0.044 µg/L
[11]
  CLint scaled at 50 µM: 3.4 mL/min/kg
Mus musculus [12]
  Activity: 10.4%
Mus musculus [13]
  Activity: 123 U/L
Mus musculus [14]
  Activity: < 0.2 mg/dL
[2]
  solubility kinetic at 2 h: > 200 µM
[15]
  remaining at 6 h, 50 µM: 84.2%
Mus musculus [16]
  Activity: 263 U/L
Mus musculus [17]
  T: 37 °C
[18]
  CLint scaled at 50 µM: 1.1 mL/min/kg
[19]
  Cp: < 53.1 ng/mL
Mus musculus [20]
  Activity: 1865 U/L

## Cl.O=S(=O)(NCCN1CCNCC1)c1ccc(NC2CCCCC2)c(NCc2ccncc2)c1
IMR-32 [1]
  IC50: 442 nM
[2]
  solubility kinetic at 2 h: > 200 µM

## CNCCNS(=O)(=O)c1ccc(NC2CCCCC2)c(NCc2ccncc2)c1.Cl
IMR-32 [1]
  IC50: 157 nM
[2]
  solubility kinetic at 2 h: > 200 µM

## O=S(=O)(NCCN1CCOCC1)c1ccc(NC2CCCCC2)c(NCc2ccccc2)c1
[4]
  CLint scaled at 50 µM: 1220 mL/min/kg
IMR-32 [1]
  IC50: 24 nM
[5]
  remaining at 6 h, 50 µM: 100%
[9]
  remaining at 6 h, 50 µM: 100%
[11]
  CLint scaled at 50 µM: 326 mL/min/kg
[2]
  solubility kinetic at 2 h: 50 to 100 µM (≈ 23.6 to 47.3 µg/mL)
[15]
  remaining at 6 h, 50 µM: 100%
[18]
  CLint scaled at 50 µM: 22.6 mL/min/kg

## Cl.NCCNS(=O)(=O)c1ccc(NC2CCCCC2)c(NCc2ccncc2)c1
IMR-32 [1]
  IC50: 112 nM
[2]
  solubility kinetic at 2 h: 100 to 200 µM

## CCOC(=O)c1ccc(NC2CCCCC2)c(N)c1
IMR-32 [3]
  inhibition: Active
IMR-32 [1]
  IC50: 33 nM
[5]
  remaining at 6 h, 50 µM: 0%
Mus musculus [8]
  Activity: 2898 U/L
[9]
  remaining at 6 h, 50 µM: 1.1%
[2]
  solubility kinetic at 2 h: > 200 µM
[21]
  half-life at 10 µM: 6.54 min
[15]
  remaining at 6 h, 50 µM: 47.3%

## CN1CCN(CCNS(=O)(=O)c2ccc(NC3CCCCC3)c(N)c2)CC1
IMR-32 [1]
  IC50: 236 nM
[2]
  solubility kinetic at 2 h: > 200 µM

## O=S(=O)(NCCN1CCOCC1)c1ccc(NC2CCCCC2)c(NCc2ccncc2)c1
IMR-32 [1]
  IC50: 191 nM
[2]
  solubility kinetic at 2 h: > 200 µM

## Cl.Nc1cc(S(=O)(=O)NCCN2CCNCC2)ccc1NC1CCCCC1
IMR-32 [1]
  IC50: 296 nM
[2]
  solubility kinetic at 2 h: > 200 µM

## CNCCNS(=O)(=O)c1ccc(NC2CCCCC2)c(NCc2ccccc2)c1.Cl
IMR-32 [3]
  inhibition: Active
[4]
  CLint scaled at 50 µM: 139 mL/min/kg
IMR-32 [1]
  IC50: 3 nM
[5]
  remaining at 6 h, 50 µM: 100%
Mus musculus [8]
  Activity: 2093 U/L
[9]
  remaining at 6 h, 50 µM: 65.8%
[11]
  CLint scaled at 50 µM: 161 mL/min/kg
[2]
  solubility kinetic at 2 h: > 200 µM
[15]
  remaining at 6 h, 50 µM: 90.3%
[18]
  CLint scaled at 50 µM: 1.7 mL/min/kg

## CN1CCN(CCNS(=O)(=O)c2ccc(NC3CCCCC3)c(NCc3ccncc3)c2)CC1
IMR-32 [1]
  IC50: 1520 nM
[2]
  solubility kinetic at 2 h: > 200 µM

## CN(C)CCNS(=O)(=O)c1ccc(NC2CCCCC2)c(NCc2ccccc2)c1
IMR-32 [1]
  IC50: 554 nM
[2]
  solubility kinetic at 2 h: > 200 µM

## COCCNS(=O)(=O)c1ccc(NC2CCCCC2)c(NCc2ccccc2)c1
IMR-32 [1]
  IC50: 22 nM
[2]
  solubility kinetic at 2 h: 25 to 50 µM (≈ 10.4 to 20.9 µg/mL)

## CN(C)CCNS(=O)(=O)c1ccc(NC2CCCCC2)c(NCc2ccncc2)c1
IMR-32 [1]
  IC50: 1560 nM
[2]
  solubility kinetic at 2 h: > 200 µM

## COCCNS(=O)(=O)c1ccc(NC2CCCCC2)c(NCc2ccncc2)c1
IMR-32 [1]
  IC50: 97 nM
[2]
  solubility kinetic at 2 h: > 200 µM

## CN1CCN(CCNS(=O)(=O)c2ccc(NC3CCCCC3)c(NCc3ccccc3)c2)CC1
IMR-32 [1]
  IC50: 1070 nM
[2]
  solubility kinetic at 2 h: > 200 µM

## Cl.NCCNS(=O)(=O)c1ccc(NC2CCCCC2)c(N)c1
IMR-32 [1]
  IC50: 306 nM
[2]
  solubility kinetic at 2 h: > 200 µM

## COCCNS(=O)(=O)c1ccc(NC2CCCCC2)c(N)c1
IMR-32 [1]
  IC50: 492 nM
[2]
  solubility kinetic at 2 h: > 200 µM

## CN(C)CCNS(=O)(=O)c1ccc(NC2CCCCC2)c(N)c1
IMR-32 [1]
  IC50: 160 nM
[2]
  solubility kinetic at 2 h: > 200 µM

## Cl.NCCNS(=O)(=O)c1ccc(NC2CCCCC2)c(NCc2ccccc2)c1
IMR-32 [3]
  inhibition: Active
[4]
  CLint scaled at 50 µM: 4.8 mL/min/kg
IMR-32 [1]
  IC50: 12 nM
[5]
  remaining at 6 h, 50 µM: 100%
Mus musculus [8]
  Activity: 2293 U/L
[9]
  remaining at 6 h, 50 µM: 100%
[11]
  CLint scaled at 50 µM: 27.4 mL/min/kg
[2]
  solubility kinetic at 2 h: > 200 µM
[15]
  remaining at 6 h, 50 µM: 100%
[18]
  CLint scaled at 50 µM: 1.3 mL/min/kg
